Key:
[1] = Therapeutic index, ratio of MTD for Sprague-Dawley rat to MCD for blood stage of Plasmodium berghei NK65; conditions: read-out: TI
Method in brief: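 MCD (minimum clearance dose) comes from rodents infected with blood-stage P. berghei NK65, dosed orally except artesunate, which was given iv. MTD (maximum tolerated dose) comes from Sprague–Dawley rats. Both are in mg/kg. Therapeutic index is MTD divided by MCD.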

Plasmodium falciparum [2] = test: Antimalarial activity against chloroquine-resistant Plasmodium falciparum TM6 infected in human A positive erythrocytes assessed as inhibition of [G-3H]-hypoxanthine uptake after 24 hrs by liquid scintillation counting; assay type: functional, organism-based; conditions: TM6, 24 h
Plasmodium falciparum [3] = test: Antimalarial activity against chloroquine-resistant Plasmodium falciparum K1 infected in human A positive erythrocytes assessed as inhibition of [G-3H]-hypoxanthine uptake after 24 hrs by liquid scintillation counting; assay type: functional, organism-based; conditions: K1, 24 h
Plasmodium falciparum [4] = test: Antimalarial activity against Plasmodium falciparum PH3 infected in human A positive erythrocytes assessed as inhibition of [G-3H]-hypoxanthine uptake after 24 hrs by liquid scintillation counting; assay type: functional, organism-based; conditions: PH3, 24 h
Plasmodium berghei [5] = test: Antimalarial activity against blood stage of Plasmodium berghei NK65 infected in po dosed rat assessed as minimum curative dose; assay type: functional
Method in brief: (§1)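 Rodents infected with blood-stage Plasmodium berghei NK65 were dosed by the route given in each line. Read-out was the minimum clearance dose (MCD), the lowest dose clearing parasites, reported in mg/kg. Method follows earlier reports.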

Plasmodium falciparum [6] = test: Antimalarial activity against Plasmodium falciparum TM4 infected in human A positive erythrocytes assessed as inhibition of [G-3H]-hypoxanthine uptake after 24 hrs by liquid scintillation counting; assay type: functional, organism-based; conditions: TM4, 24 h
Plasmodium falciparum [7] = test: Antimalarial activity against chloroquine-resistant Plasmodium falciparum VS/1 infected in human A positive erythrocytes assessed as inhibition of [G-3H]-hypoxanthine uptake after 24 hrs by liquid scintillation counting; assay type: functional; conditions: VS/1, 24 h
Plasmodium falciparum [8] = test: Antimalarial activity against Plasmodium falciparum Dd2 infected in human A positive erythrocytes assessed as inhibition of [G-3H]-hypoxanthine uptake after 24 hrs by liquid scintillation counting; assay type: functional, organism-based; conditions: Dd2, 24 h
Rattus norvegicus = species: Rattus norvegicus; test: Ratio of compound MTD to febrifugine MTD in Sprague-Dawley rat; assay type: ADME, organism-based; conditions: in vivo
Plasmodium falciparum [9] = test: Antimalarial activity against chloroquine-sensitive Plasmodium falciparum 3D7 infected in human A positive erythrocytes assessed as inhibition of [G-3H]-hypoxanthine uptake after 24 hrs by liquid scintillation counting; assay type: functional, organism-based; conditions: 3D7, 24 h
[10] = Acute toxicity in po dosed Sprague-Dawley rat assessed as maximum tolerated dose; assay type: organism-based; conditions: in vivo
Plasmodium berghei [11] = test: Antimalarial activity against blood stage of Plasmodium berghei NK65 infected in po dosed rat assessed as inhibition of parasite growth; assay type: functional
Method in brief: (§2)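 Blood-stage Plasmodium berghei NK65 infection in rodents. Compounds were given by the route stated in each line. ED50 is the dose in mg/kg giving 50% parasite growth inhibition relative to the untreated blank control. Procedure follows earlier reports.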

Plasmodium falciparum [12] = test: Antimalarial activity against chloroquine-resistant Plasmodium falciparum FVO infected in Aotus monkey assessed as cure rate at 8 mg/kg, po qd for 3 days; assay type: functional
Method in brief: (§3)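 Aotus monkeys carrying chloroquine-resistant P. falciparum FVO were dosed orally once daily for 3 days at 2, 4, 8 or 16 mg/kg/day. Dosing began the day after parasitemia reached approximately 5,000 organisms per mm³. Cure means parasitemia cleared with no recrudescence. Cure rate is animals cured over total tested.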

Plasmodium falciparum [13] = test: Antimalarial activity against chloroquine-resistant Plasmodium falciparum FVO infected in Aotus monkey assessed as cure rate at 4 mg/kg, po qd for 3 days; assay type: functional; method in brief: as §3
Plasmodium falciparum [14] = test: Antimalarial activity against chloroquine-resistant Plasmodium falciparum FVO infected in Aotus monkey assessed as cure rate at 16 mg/kg, po qd for 3 days; assay type: functional; method in brief: as §3
Plasmodium falciparum [15] = test: Antimalarial activity against chloroquine-resistant Plasmodium falciparum FVO infected in Aotus monkey assessed as cure rate at 2 mg/kg, po qd for 3 days; assay type: functional; method in brief: as §3
Plasmodium berghei [16] = test: Antimalarial activity against blood stage of Plasmodium berghei NK65 infected in iv dosed rat assessed as minimum curative dose; assay type: functional; method in brief: as §1
Plasmodium berghei [17] = test: Antimalarial activity against blood stage of Plasmodium berghei NK65 infected in iv dosed rat assessed as inhibition of parasite growth; assay type: functional; method in brief: as §2

`O=C(Cn1cnc2cccc(F)c2c1=O)[C@H]1NCC[C@@H]1O` showed a selectivity ratio [1] of 63, an IC50 (Plasmodium falciparum [2]) of 3.9 nM and an IC50 (Plasmodium falciparum [3]) of 5.9 nM. It also gave an IC50 (Plasmodium falciparum [4]) of 2.5 nM, an MCD (Plasmodium berghei [5]) of 6.3 mg/kg and an IC50 (Plasmodium falciparum [6]) of 6.2 nM. The IC50 (Plasmodium falciparum [7]) was 5.3 nM, the IC50 (Plasmodium falciparum [8]) was 8.1 nM and the Ratio (Rattus norvegicus) was greater than 10. It also gave an IC50 (Plasmodium falciparum [9]) of 5.7 nM, an MTD [10] of 400 mg/kg and an ED50 (Plasmodium berghei [11]) of 1.1 mg/kg.
With `O=C(Cn1cnc2cccnc2c1=O)[C@H]1NCC[C@@H]1O` the selectivity ratio [1] was 63, the IC50 (Plasmodium falciparum [2]) was 2.1 nM and the IC50 (Plasmodium falciparum [3]) was 3.1 nM. It also gave an IC50 (Plasmodium falciparum [4]) of 1.1 nM, an MCD (Plasmodium berghei [5]) of 7.1 mg/kg and an IC50 (Plasmodium falciparum [6]) of 4.1 nM. It also gave an IC50 (Plasmodium falciparum [7]) of 3.6 nM, an IC50 (Plasmodium falciparum [8]) of 2.3 nM and a Ratio (Rattus norvegicus) greater than 10. For the same molecule, the IC50 (Plasmodium falciparum [9]) was 1.8 nM, the MTD [10] was 450 mg/kg and the ED50 (Plasmodium berghei [11]) was 1.2 mg/kg.
`O=C(Cn1cnc2cccnc2c1=O)[C@H]1NCC[C@@H]1OCc1ccccc1` showed a selectivity ratio [1] of 147, an IC50 (Plasmodium falciparum [2]) of 0.08 nM and an IC50 (Plasmodium falciparum [3]) of 0.24 nM. The Activity (Plasmodium falciparum [12]) was 80%, the IC50 (Plasmodium falciparum [4]) was 0.2 nM and the Activity (Plasmodium falciparum [13]) was 71%. The MCD (Plasmodium berghei [5]) was 1.7 mg/kg, the IC50 (Plasmodium falciparum [6]) was 0.33 nM and the IC50 (Plasmodium falciparum [7]) was 0.13 nM. For the same molecule, the IC50 (Plasmodium falciparum [8]) was 0.17 nM, the IC50 (Plasmodium falciparum [9]) was 0.21 nM and the Activity (Plasmodium falciparum [14]) was 100%. For the same molecule, the Activity (Plasmodium falciparum [15]) was 25%, the MTD [10] was 250 mg/kg and the ED50 (Plasmodium berghei [11]) was 0.19 mg/kg.
In the case of `CCN(CC)Cc1cc(Nc2ccnc3cc(Cl)ccc23)ccc1O`, the IC50 (Plasmodium falciparum [2]) is reported as 7.5 nM, the IC50 (Plasmodium falciparum [3]) is reported as 21.2 nM and the IC50 (Plasmodium falciparum [4]) is reported as 15.9 nM. It also gave an IC50 (Plasmodium falciparum [6]) of 15.2 nM, an IC50 (Plasmodium falciparum [7]) of 8.7 nM and an IC50 (Plasmodium falciparum [8]) of 9.1 nM. It also gave an IC50 (Plasmodium falciparum [9]) of 4.9 nM.
Work on `CCN(CC)CCCC(C)Nc1ccnc2cc(Cl)ccc12` (configuration not stated) [CHLOROQUINE] yielded an MCD (Plasmodium berghei [5]) of 40 mg/kg and an ED50 (Plasmodium berghei [11]) of 4.5 mg/kg.
Molecule `O=C(Cn1cnc2ccncc2c1=O)[C@H]1NCC[C@@H]1O` has a selectivity ratio [1] of 47, an IC50 (Plasmodium falciparum [2]) of 3.4 nM and an IC50 (Plasmodium falciparum [3]) of 2.8 nM. It also gave an IC50 (Plasmodium falciparum [4]) of 1 nM, an MCD (Plasmodium berghei [5]) of 7.5 mg/kg and an IC50 (Plasmodium falciparum [6]) of 3 nM. It also gave an IC50 (Plasmodium falciparum [7]) of 4.1 nM, an IC50 (Plasmodium falciparum [8]) of 2.2 nM and a Ratio (Rattus norvegicus) greater than 10. For the same molecule, the IC50 (Plasmodium falciparum [9]) was 1.4 nM, the MTD [10] was 350 mg/kg and the ED50 (Plasmodium berghei [11]) was 1 mg/kg.
Molecule `O=C(Cn1cnc2cccc(C(F)(F)F)c2c1=O)[C@H]1NCC[C@@H]1O` has a selectivity ratio [1] of 60, an IC50 (Plasmodium falciparum [2]) of 2.5 nM and an IC50 (Plasmodium falciparum [3]) of 4.7 nM. It also gave an IC50 (Plasmodium falciparum [4]) of 3.2 nM, an MCD (Plasmodium berghei [5]) of 6.7 mg/kg and an IC50 (Plasmodium falciparum [6]) of 7.4 nM. For the same molecule, the IC50 (Plasmodium falciparum [7]) was 11.2 nM, the IC50 (Plasmodium falciparum [8]) was 6.3 nM and the Ratio (Rattus norvegicus) was greater than 10. The IC50 (Plasmodium falciparum [9]) was 2.7 nM, the MTD [10] was 400 mg/kg and the ED50 (Plasmodium berghei [11]) was 0.95 mg/kg.
With `O=C(Cn1cnc2cccc(C(F)(F)F)c2c1=O)[C@H]1NCC[C@H]1O` the IC50 (Plasmodium falciparum [2]) was 25.6 nM, the IC50 (Plasmodium falciparum [3]) was 24.2 nM and the IC50 (Plasmodium falciparum [4]) was 21.2 nM. The IC50 (Plasmodium falciparum [6]) was 51.9 nM, the IC50 (Plasmodium falciparum [7]) was 36.5 nM and the IC50 (Plasmodium falciparum [8]) was 31.8 nM. It also gave an IC50 (Plasmodium falciparum [9]) of 19.6 nM.
Work on `C[C@H]1[C@H](OC(=O)CCC(=O)O)O[C@@H]2O[C@@]3(C)CC[C@H]4[C@H](C)CC[C@@H]1[C@@]24OO3` [ARTESUNATE] yielded a selectivity ratio [1] of 37, an MCD (Plasmodium berghei [16]) of 6.8 mg/kg and an ED50 (Plasmodium berghei [17]) of 0.55 mg/kg.

Reference: ChEMBL document CHEMBL1926628, “Febrifugine analogue compounds: synthesis and antimalarial evaluation” (Bioorg Med Chem, 2012)
